In ChEMBL document CHEMBL2375228, “4-Bromo-2-(piperidin-1-yl)thiazol-5-yl-phenyl methanone (12b) inhibits Na+/K(+)-ATPase and Ras oncogene activity in cancer cells” (Eur J Med Chem, 2013):

Tests used:
[1] = tested on: A549; assay: Cytotoxicity against human A549 cells after 72 hrs by MTT assay; type: functional, cell-based; settings: A549, 72 h
How it was run: (§1)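 Cells grown in RPMI with 10% heat-inactivated fetal calf serum and exposed to compound for 72 h. Overall growth read by MTT colorimetric assay; IC50 derived from it. Six replicates per condition.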

[2] = tested on: PC-3; assay: Cytotoxicity against human PC3 cells after 72 hrs by MTT assay; type: functional, cell-based; settings: PC-3, 72 h; how it was run: as §1
[3] = tested on: MCF7; assay: Cytotoxicity against human MCF7 cells after 72 hrs by MTT assay; type: functional, cell-based; settings: MCF7, 72 h; how it was run: as §1
[4] = Cytotoxicity against human Hs683 cells after 72 hrs by MTT assay; type: functional, cell-based; settings: Hs 683, 72 h; how it was run: as §1
[5] = tested on: SK-MEL-28; assay: Cytotoxicity against human SK-MEL-28 cells after 72 hrs by MTT assay; type: functional, cell-based; settings: SK-MEL-28, 72 h; how it was run: as §1
[6] = Cytotoxicity against human U373 cells after 72 hrs by MTT assay; type: functional, cell-based, U-373MG ATCC; settings: U373 MG; how it was run: as §1
[7] = tested on: Hs 683; assay: Ratio of perillyl alcohol IC50 to compound IC50 for human Hs683 cells; type: functional
[8] = tested on: Hs 683; assay: Cytostatic activity against human Hs683 cells at 40 uM after 48 to 72 hrs by videomicroscopic analysis relative to control; type: functional
How it was run: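 Hs683 glioma cells, untreated or at 40 µM, filmed by computer-assisted phase-contrast videomicroscopy over 72 h, one image every 4 min (1080 images), in triplicate. Growth rate = cell count in last image / first image. GGR index = treated ratio / control ratio.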

[9] = Selectivity index for human U373 cells over NMRI mouse astrocytes; parameters: species or system U-373MG ATCC
[10] = tested on: SK-MEL-28; assay: Ratio of perillyl alcohol IC50 to compound IC50 for human SK-MEL-28 cells; type: functional
[11] = Chemical stability of the compound in water after 72 hrs by mass spectroscopic analysis; type: physicochemical; settings: buffer
How it was run: (§2)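 5 mM DMSO stock diluted 100-fold in water or RPMI and held at 37 °C for 72 h. Samples infused into ESI-QTOF MS (positive mode, scan 110–950 m/z) with FA 0.2%-MeOH 50:50 as solvent.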

[12] = tested on: MCF7; assay: Ratio of perillyl alcohol IC50 to compound IC50 for human MCF7 cells; type: functional
[13] = species on record: Cavia porcellus; assay: Inhibition of guinea pig brain Na+/K+-ATPase at 1 mM preincubated for 10 mins measured after 30 mins relative to control
[14] = tested on: A549; assay: Ratio of perillyl alcohol IC50 to compound IC50 for human A549 cells; type: functional
[15] = tested on: PC-3; assay: Ratio of perillyl alcohol IC50 to compound IC50 for human PC3 cells; type: functional
[16] = Growth inhibition of NMRI mouse astrocytes after 72 hrs by MTT assay; type: cell-based; settings: Astrocyte
[17] = Growth inhibition of NMRI mouse astrocytes at 30 to 300 uM after 72 hrs by MTT assay; type: cell-based, Astrocyte; settings: read-out: GI
How it was run: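 Mouse astrocyte primocultures were plated in uncoated T25 flasks for 72 h, medium was changed and cells grown to confluence. Tested at 0, 30, 60 and 300 µM by MTT colorimetric assay.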

[18] = Ratio of perillyl alcohol IC50 to compound IC50 for human U373 cells; type: functional, U-373MG ATCC
[19] = tested on: Hs 683; assay: Selectivity index for NMRI mouse astrocytes over human Hs683 cells
[20] = Chemical stability of the compound in RPMI culture medium after 72 hrs by mass spectroscopic analysis; type: physicochemical; how it was run: as §2

SMILES	IC50 [1] [µM]	IC50 [2] [µM]	IC50 [3] [µM]	IC50 [4] [µM]	IC50 [5] [µM]	IC50 [6] [µM]	Ratio IC50 [7]	Activity [8] [%]	Selectivity Index [9]	Ratio IC50 [10]	Stability [11]	Ratio IC50 [12]	inhibition [13] [%]	Ratio IC50 [14]	Ratio IC50 [15]	IC50 [16] [µM]	inhibition at 72 h, up to 300 µM [17] [%]	Ratio IC50 [18]	Selectivity Index [19]	Stability [20]
CC(=O)c1sc(N2CCOCC2)nc1Cl	> 100	> 100	88	> 100	> 100	83	–	–	–	–	–	–	–	–	–	–	–	–	–	–
COC(=O)c1sc2nc(N3CCCCC3)sc2c1C	> 100	93	90	> 100	> 100	> 100	–	–	–	–	–	–	–	–	–	–	–	–	–	–
O=C(c1ccccc1)c1sc(N2CCCC2)nc1Br	97	> 100	69	> 100	> 100	> 100	–	–	–	–	–	–	–	–	–	–	–	–	–	–
CSc1nc(Br)c(C(=O)c2ccccc2)s1	97	> 100	67	> 100	> 100	89	–	–	–	–	–	–	–	–	–	–	–	–	–	–
O=C(c1ccccc1)c1sc(N2CCCCC2)nc1Cl	41	69	56	36	91	96	10	40	>5	10	Stable	10	> 50	10	10	> 300	< 50	10	>5	Stable
O=C(c1ccccc1)c1sc(N2CCCC2)nc1Cl	50	> 100	63	44	98	82	–	–	–	–	–	–	–	–	–	–	–	–	–	–
COC(=O)c1sc2nc(N3CCCC3)sc2c1C	86	> 100	56	91	> 100	89	–	–	–	–	–	–	–	–	–	–	–	–	–	–
COC(=O)c1sc2nc(SC)sc2c1C	78	90	69	79	> 100	92	–	–	–	–	–	–	–	–	–	–	–	–	–	–
